Bioassay records from PubChem BioAssay.
IDH1 R132H inh = blocks human IDH1 R132H reductase activity; O75874; diaphorase/resazurin fluorescence, 60 min; hit rate 0.18% among 70,000; inhibition, % at 10 µM; AID 624101; in the data active = inhibition above about 34%; inconclusive = no clear call, values can overlap the other calls; inactive = below about 11%;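 note: 0% = DMSO and 100% = no enzyme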
T cruzi growth-1 = blocks T. cruzi growth in NIH3T3 culture | T. cruzi beta-gal in NIH3T3, GalScreen luminescence, 90 h | AID 624255 | inhibition, % at 8.34 µM | hit rate 5.9% among 77,000;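 active = mean inhibition above about 93%, with at least 55% of replicates each passing it, limit read from the data, passing the limit was not always enough; inconclusive = only one of those two conditions holds; inactive = neither condition holds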
KDM4C inh = blocks human GASC-1 (KDM4C) demethylase activity; GST-KDM4C 2-372, H3K9me3 peptide, LANCE TR-FRET; hit rate 0.15% among 96,000; Q9H3R0; inhibition, % at 12.5 µM;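 active = mean replicate inhibition above about 25%, with at least 55% of replicates also reaching it, limit read from the data, passing the limit was not always enough; inconclusive = only one of those two conditions met; inactive = neither condition met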
Target sequence (Q9H3R0 2-372 limits assumed): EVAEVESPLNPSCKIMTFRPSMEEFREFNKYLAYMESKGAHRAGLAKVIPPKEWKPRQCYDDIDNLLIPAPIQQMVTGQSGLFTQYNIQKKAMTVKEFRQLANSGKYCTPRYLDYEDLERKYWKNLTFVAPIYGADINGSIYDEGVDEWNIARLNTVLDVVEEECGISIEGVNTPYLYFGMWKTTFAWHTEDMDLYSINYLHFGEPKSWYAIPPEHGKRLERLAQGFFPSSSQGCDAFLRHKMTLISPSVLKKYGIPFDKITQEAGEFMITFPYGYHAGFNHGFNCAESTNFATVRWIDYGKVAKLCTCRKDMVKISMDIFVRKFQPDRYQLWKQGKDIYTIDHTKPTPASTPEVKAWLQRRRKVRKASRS
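System: N-terminal GST-fused human GASC-1 (KDM4C) fragment, residues 2-372 / Amount: 10 nM GST-KDM4C in enzyme reaction / Also added: H3K9me3 peptide with Fe(II)/2OG / Times: 30 min demethylation and 1 h detection at room temperature / Signal: LANCE TR-FRET / Read-out basis: Fall in 671/618 emission ratio as inhibition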
T cruzi growth-2 = Trypanosoma cruzi proliferation inhibition; shares compounds with T cruzi growth-1; T. cruzi beta-gal in NIH3T3, GalScreen luminescence, 90 h; inhibition, % at 8.35 µM; hit rate 72% among 5,600; AID 651739;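 active = mean replicate inhibition above about 95% and at least 55% of replicates individually reaching it, limit read from the data; inconclusive = only one of the two criteria is met; inactive = neither criterion is met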
T cruzi growth-3 = Trypanosoma cruzi proliferation inhibition; hit rate 21% among 5,600; AID 651740; shares compounds with T cruzi growth-1; T. cruzi beta-gal in NIH3T3, GalScreen luminescence, 90 h; inhibition, % at 2.09 µM;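 active = mean inhibition above about 95%, with at least 55% of replicates also reaching it, limit read from the data; inconclusive = meets just one of the two conditions; inactive = meets neither condition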;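 note: plate controls were neutral control median for no effect and positive control median for full effect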
NIH3T3 tox = kills mouse NIH/3T3 fibroblasts; shares compounds with T cruzi growth-1; NIH/3T3 viability, CellTiter-Glo ATP luminescence, 90 h; cytotoxicity (signal decrease), % at 8.35 µM; hit rate 14% among 5,600;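 active = mean signal decrease across replicates above about 35% based on untreated-well scatter, with enough replicates individually passing, limit read from the data; inconclusive = no rule stated though some were filed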;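 note: 0% = median of neutral control wells and 100% = median of positive control wells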
NIH3T3 tox 2 = kills mouse NIH/3T3 fibroblasts | inhibition, % at 24.9 µM | shares compounds with T cruzi growth-1 | NIH/3T3 viability, CellTiter-Glo ATP luminescence, 90 h | hit rate 56% among 5,600;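 active = mean loss of cell viability signal at or above a set limit, and enough replicates individually reaching it; inconclusive = meets only the mean limit or only the replicate share; inactive = meets neither condition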;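 note: 0% = median of neutral control wells and 100% = median of positive control wells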
An asterisk follows results filed as active; ? = inconclusive; . = no result shown; ! = a repeat was not active. The entries come from a sample that favours hits as a whole.

SMILES	IDH1 R132H inh	T cruzi growth-1	KDM4C inh	T cruzi growth-2	T cruzi growth-3	NIH3T3 tox	NIH3T3 tox 2
C[C@@H]1CN([C@@H](C)CO)C(=O)c2cc(NC(=O)Nc3ccc(F)cc3)ccc2O[C@@H](C)CCCCO[C@@H]1CN(C)C(=O)C1CCCCC1	.	19	0	.	.	.	.
C[C@@H]1CN([C@H](C)CO)S(=O)(=O)c2ccc(C#CC3CCCC3)cc2O[C@H]1CN(C)S(C)(=O)=O	-6	43	-1	.	.	.	.
COc1ccccc1OCCn1c(S(=O)(=O)O)nc2ccccc21	2	.	.	.	.	.	.
C[C@H]1CN([C@@H](C)CO)C(=O)c2cc(-c3cncnc3)cnc2O[C@H]1CN(C)C(=O)CN1CCOCC1	0	.	2	.	.	.	.
COc1ccc(C)cc1NC(=O)CSc1nc2ccccc2s1	0	.	.	.	.	.	.
Cc1cc(C#N)c2c(C)ccc(C(C)C)cc1-2	1	.	.	.	.	.	.
N#Cc1c(NC(=O)Cn2c(=O)oc3ccccc32)sc2c1CCCC2	1	.	.	.	.	.	.
Cc1ccc(NC(=O)CN(C)S(=O)(=O)c2ccc(C)cc2)cc1	0	.	.	.	.	.	.
Cc1sc2nc(SCC(=O)Nc3ccc4c(c3)OCCO4)n(-c3ccccc3)c(=O)c2c1C	0	.	.	.	.	.	.
C[C@H](CO)N1C[C@H](C)[C@H](CN(C)C(=O)Nc2ccccc2)OCCCC[C@H](C)Oc2ccc(NS(=O)(=O)c3ccc(Cl)cc3)cc2C1=O	.	124*	79*	110*	78	19	29
COc1ccc(C#Cc2ccc3c(c2)O[C@@H](CN(C)S(=O)(=O)c2ccccc2F)[C@@H](C)CN([C@H](C)CO)S3(=O)=O)cc1	0	.	-3	.	.	.	.
O=C(Nc1cccc(F)c1)N1CCCCN2[C@H](CO)[C@@H](c3ccc(-c4ccccc4F)cc3)[C@@H]2C1	.	68	0	.	.	.	.
Cc1noc(C)c1NC(=O)N1C[C@@H](O)COC[C@@H]2O[C@H](CC(=O)NCC3CC3)CC[C@H]21	.	?	4	?	4	-1	-3
OC[C@H]1[C@H](c2ccc(C#Cc3ccccc3F)cc2)[C@@H]2CN(CC3CCOCC3)CCCCN12	.	?	0	106*	35	41*	106*
C/C=C/c1ccc2c(c1)O[C@H](CN(C)Cc1cccnc1)[C@@H](C)CN([C@H](C)CO)S2(=O)=O	?	106*	0	103*	100*	48*	71*
Cn1cnc(S(=O)(=O)N2CCCCN3[C@H](C2)[C@@H](c2ccc(-c4ccccc4)cc2)[C@@H]3CO)c1	.	106*	0	99*	-13	2	11
CNC[C@@H]1Oc2cc(C#Cc3ccncc3)ccc2S(=O)(=O)N([C@@H](C)CO)C[C@@H]1C	10	.	5	.	.	.	.
O=C(NC[C@@H]1N[C@@H](CO)[C@@H]1c1ccc(-c2ccccc2F)cc1)c1ccccn1	.	102*	-3	45	13	-10	-7
C/C=C/c1ccc2c(c1)O[C@H](CN(C)Cc1ccc(F)cc1)[C@@H](C)CN([C@H](C)CO)S2(=O)=O	0	104*	-1	?	93	?	106*
COC(=O)c1cc(OC)c(OC)cc1NC(=O)COc1cccc(C)c1C	0	.	.	.	.	.	.
Cc1ccccc1-c1ccc([C@@H]2[C@H]3CN(C(=O)Nc4ccccc4)CCCCN3[C@H]2CO)cc1	.	104*	-2	104*	93	29	105*
O=C(Nc1cccc(Cn2cccn2)c1)c1cc(-c2ccccc2)nc2ccccc12	1	.	.	.	.	.	.
CCNC(=O)c1c(NC(=O)c2ccccc2[N+](=O)[O-])sc2c1CCCC2	0	.	.	.	.	.	.
Cc1ccccc1-c1ccc2c(c1)O[C@H](CN(C)C(=O)Nc1ccccc1)[C@@H](C)CN([C@H](C)CO)S2(=O)=O	0	?	-1	79	-9	18	28*
CNC[C@H]1Oc2cc(C#Cc3cccc(F)c3)ccc2S(=O)(=O)N([C@H](C)CO)C[C@@H]1C	1	?	-3	104*	62	31	105*
SMILES	IDH1 R132H inh	T cruzi growth-1	KDM4C inh	T cruzi growth-2	T cruzi growth-3	NIH3T3 tox	NIH3T3 tox 2
C[C@@H]1CN([C@@H](C)CO)C(=O)c2cc(C#CCN(C)C)cnc2O[C@H]1CN(C)Cc1ccc(-c2ccccc2)cc1	-10	102*	3	109*	116*!	40*	104*
CC(=O)N(C)C[C@H]1Oc2cc(C#CC3CCCCC3)ccc2S(=O)(=O)N([C@H](C)CO)C[C@@H]1C	2	?	-2	103*	78	42*	?
Cc1noc(C)c1S(=O)(=O)Nc1ccc2c(c1)C(=O)N([C@H](C)CO)C[C@H](C)[C@H](CN(C)Cc1ccc(Cl)c(Cl)c1)OCCCC[C@@H](C)O2	.	82	-1	.	.	.	.
COc1ccc(OC)c(NC(=O)COc2ccc([N+](=O)[O-])cc2)c1	0	.	.	.	.	.	.
O=C(N/N=C/c1cc(I)cc(I)c1O)c1ccccc1O	0	.	.	.	.	.	.
C[C@@H]1OC(OC[C@H]2O[C@@H](Oc3cc(O)c4c(=O)cc(-c5ccc(O)c(O)c5)oc4c3)[C@H](O)[C@@H](O)[C@@H]2O)[C@H](O)[C@H](O)[C@H]1O (stereo not given in full)	-1	.	.	.	.	.	.
OC[C@H]1[C@@H](c2ccc(-c3ccc(F)cc3)cc2)[C@H]2CN(Cc3ccncc3)CCCCN21	.	63	2	.	.	.	.
CN1c2ccc(C#Cc3cccnc3)cc2[C@H]2[C@H](CCN2S(=O)(=O)c2ccc(F)cc2)[C@@H]1CO	.	103*	0	98*	89	15	31*
C[C@@H]1CN([C@H](C)CO)S(=O)(=O)c2ccc(C3=CCCC3)cc2O[C@H]1CN(C)Cc1ccncc1	2	115*	-1	98*	104*	68*	76*
CCC(C)(C)C(=O)N1CCC(C(=O)OC)CC1	0	.	.	.	.	.	.
C[C@@H]1CN([C@H](C)CO)S(=O)(=O)c2ccc(C#CC3CC3)cc2O[C@H]1CN(C)C(=O)c1ccncc1	0	93	5	.	.	.	.
Cc1cccc(-c2ccc([C@@H]3[C@@H](CO)N4CCCCN(C(=O)c5ccncc5)C[C@@H]34)cc2)c1	.	58	-1	.	.	.	.
O=C(NCc1ccco1)c1ccccc1NC(=O)C1COc2ccccc2O1 (stereo not given)	0	.	.	.	.	.	.
CN1c2ccc(C#Cc3cccnc3)cc2[C@@H]2[C@@H](CCN2C(=O)c2cccc(F)c2)[C@@H]1CO	.	109*	20	107*	45	31	31*
C[C@H](CO)N1C[C@H](C)[C@@H](CN(C)Cc2ccc(-c3ccccc3)cc2)Oc2cc(C#CC(C)(C)O)ccc2S1(=O)=O	-1	117*	0	95*	116*	114*	104*
CCN(CC(=O)Nc1cccc([N+](=O)[O-])c1C)S(=O)(=O)c1ccc(Br)cc1	0	.	.	.	.	.	.
